How the values were obtained:
Rattus norvegicus [1] = assay: In vivo sterol lowering activity dosed at 0.10 % of the diet; type: functional
Outline: (§1)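 Male CFE or CD-1 Sprague-Dawley rats, 140-150 g; 8 per control group, 4 per test group. Compound mixed into ground chow (w/w) via MeOH-CHCl3 (1:3) solution, solvent evaporated; controls got solvent-treated chow. Fed ad libitum 5 days, food intake monitored, killed fed and bled. Serum sterols and triglycerides by adapted autoanalyzer methods; mean percent of control, Student's t test.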

Rattus norvegicus [2] = assay: In vivo triglyceride lowering activity dosed at 0.10 % of the diet; type: functional; outline: as §1
[3] = target: T1, Sterol O-acyltransferase 1 (Rattus norvegicus) (UniProt O70536); assay: In vitro inhibitory activity against acyl coenzyme A:cholesterol acyltransferase (ACAT); design: concentration or dose not given beside the values; conditions: concentration not given here
T1 sequence (whole entry): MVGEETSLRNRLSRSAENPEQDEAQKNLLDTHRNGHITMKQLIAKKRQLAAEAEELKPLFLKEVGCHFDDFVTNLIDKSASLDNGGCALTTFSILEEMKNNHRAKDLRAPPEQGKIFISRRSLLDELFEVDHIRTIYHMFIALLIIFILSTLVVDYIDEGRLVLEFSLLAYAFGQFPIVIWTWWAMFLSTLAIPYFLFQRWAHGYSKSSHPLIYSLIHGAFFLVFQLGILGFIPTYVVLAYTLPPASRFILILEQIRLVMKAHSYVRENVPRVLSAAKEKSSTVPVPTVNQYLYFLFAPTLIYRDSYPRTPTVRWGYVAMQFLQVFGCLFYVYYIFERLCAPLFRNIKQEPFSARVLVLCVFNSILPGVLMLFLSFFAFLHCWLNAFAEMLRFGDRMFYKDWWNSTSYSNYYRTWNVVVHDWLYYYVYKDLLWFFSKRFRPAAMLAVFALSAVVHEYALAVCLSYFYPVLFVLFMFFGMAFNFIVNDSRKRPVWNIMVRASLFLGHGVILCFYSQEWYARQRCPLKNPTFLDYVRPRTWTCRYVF
Outline: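 ACAT enzyme from rat adrenal homogenate in 0.2 M KH2PO4 buffer pH 7.4, 1000g 15 min 5 °C supernatant (microsomal fraction). Supernatant + BSA (50 mg/mL) + compound at final 5.2 μg/mL + buffer preincubated 10 min 37 °C; [14C]oleoyl-CoA (0.4 μCi) added, 30 min 37 °C. Lipids extracted, TLC; cholesteryl ester zone counted. Mean % inhibition vs no-compound control; Student's t test.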

Rattus norvegicus [4] = assay: In vivo triglyceride lowering activity dosed at 0.05 % of the diet; type: functional; outline: as §1
Rattus norvegicus [5] = assay: In vivo Sterol lowering activity at dose as 0.05 % of the diet; type: functional; outline: as §1
Rattus norvegicus [6] = assay: In vivo Triglyceride lowering activity at dose as 0.025% of the diet; type: functional; outline: as §1
Rattus norvegicus [7] = assay: In vivo Sterol lowering activity at dose as 0.025 % of the diet; type: functional; outline: as §1
Rattus norvegicus [8] = assay: In vivo Triglyceride lowering activity at dose as 0.017 % of the diet; type: functional; outline: as §1
Rattus norvegicus [9] = assay: In vivo Sterol lowering activity at dose as 0.017 % of the diet; type: functional; outline: as §1
Rattus norvegicus [10] = assay: In vivo Sterol lowering activity at dose as 0.03 % of the diet.; type: functional; outline: as §1
Rattus norvegicus [11] = assay: In vivo triglyceride lowering activity, dosed at 0.03 % of the diet; type: functional; outline: as §1
Rattus norvegicus [12] = assay: In vivo Sterol lowering activity at dose as 0.01 % of the diet..; type: functional; outline: as §1
Rattus norvegicus [13] = assay: In vivo triglyceride lowering activity, dosed at 0.01 % of the diet.; type: functional; outline: as §1
Rattus norvegicus [14] = assay: In vivo Sterol lowering activity at dose as 0.10 % of the diet.; type: functional; outline: as §1
Rattus norvegicus [15] = assay: In vivo Sterol lowering activity at dose as 0.025 % of the diet.; type: functional; outline: as §1
Rattus norvegicus [16] = assay: In vivo Triglyceride lowering activity at dose as 0.025% of the diet.; type: functional; outline: as §1
Rattus norvegicus [17] = assay: In vivo triglyceride lowering activity, dosed at 0.10 % of the diet.; type: functional; outline: as §1
Rattus norvegicus [18] = assay: In vivo Triglyceride lowering activity at dose as 0.05 % of the diet.; type: functional; outline: as §1
Rattus norvegicus [19] = assay: In vivo Sterol lowering activity at dose as 0.017 % of the diet.; type: functional; outline: as §1
Rattus norvegicus [20] = assay: In vivo Triglyceride lowering activity at dose as 0.017 % of the diet.; type: functional; outline: as §1
Rattus norvegicus [21] = assay: In vivo Sterol lowering activity at dose as 0.05 % of the diet.; type: functional; outline: as §1
Rattus norvegicus [22] = assay: In vivo Triglyceride lowering activity at dose as 0.025 % of the diet.; type: functional; outline: as §1

Row | SMILES | serum sterol, percent of control (Rattus norvegicus [1]) [%] | serum triglycerides, percent of control (Rattus norvegicus [2]) [%] | inhibition [3] [%] | Diet (Rattus norvegicus [4]) [%] | Diet (Rattus norvegicus [5]) [%] | Diet (Rattus norvegicus [6]) [%] | Diet (Rattus norvegicus [7]) [%] | serum sterol, percent of control (Rattus norvegicus [14]) [%] | Diet (Rattus norvegicus [18]) [%] | further results
1 | CCOC(=O)c1ccc(NCCCCCCCCc2ccccc2)cc1 | 98 | <54 | < 50 | <65 | 96 | <61 | 88 |  |  | 
2 | CCCCCCCCCCc1ccc(CNc2ccc(C(=O)O)cc2)cc1 | <78 | 114 | < 51 | 113 | <88 |  |  |  |  | Serum triglycerides, % of control (Rattus norvegicus [8]): 100%; Diet (Rattus norvegicus [9]): 99%
3 | CCOC(=O)c1ccc(NCCCc2ccc(N)cc2)cc1 |  | 79 | 28 |  |  |  |  | 100 |  | serum sterol level, percent of control (Rattus norvegicus [10]): 97%; serum triglycerides, percent of control (Rattus norvegicus [11]): 70%; Diet (Rattus norvegicus [12]): 93%; Diet (Rattus norvegicus [13]): 113%
4 | CCOC(=O)c1ccc(NCCCCCc2ccccc2)cc1 |  | 62 | 69 | 66 | 85 |  |  | 90 |  | Diet (Rattus norvegicus [15]): 92%; Diet (Rattus norvegicus [16]): 84%
5 | CCOC(=O)c1ccc(NCCCCCCCc2ccccc2)cc1 | 89 | <72 | < 54 | <82 | 89 | <84 | 90 |  |  | 
6 | O=C(O)c1ccc(NCCCCCCCCCCc2ccccc2)cc1 | <87 | 81 | < 44 | 88 | 89 | <79 | <87 |  |  | 
7 | O=C(O)c1ccc(NCCCCc2cccs2)cc1 |  |  | 10 |  |  |  |  | 77 | 89 | Diet (Rattus norvegicus [17]): 90%; Diet (Rattus norvegicus [19]): 90%; Diet (Rattus norvegicus [20]): 94%; Diet (Rattus norvegicus [21]): 98%
8 | CCCCCCCOc1ccc(CNc2ccc(C(=O)OCC)cc2)cc1 | 90 | <80 |  | <76 | <86 |  |  |  |  | Serum triglycerides, % of control (Rattus norvegicus [8]): 88%; Diet (Rattus norvegicus [9]): 100%
9 | O=C(O)c1ccc(NCCCCCCc2ccccc2)cc1 |  | 40 | 17 | 46 | 85 | 52 | 83 | 86 |  | 
10 | CCOC(=O)c1ccc(NCCCCCCc2ccccc2)cc1 | 82 | 43 | 41 | 45 | 84 |  | 89 |  |  | Diet (Rattus norvegicus [16]): 59%
11 | CCCCCCCCCCCCCOc1ccc(CNc2ccc(C(=O)O)cc2)cc1 | 81 | <56 | < 36 | <65 | 100 |  |  |  |  | Serum triglycerides, % of control (Rattus norvegicus [8]): <62%; Diet (Rattus norvegicus [9]): 100%
12 | O=C(O)c1ccc(NCCCCCc2ccccc2)cc1 |  |  | 26 |  | 84 |  |  | 108 | 78 | Diet (Rattus norvegicus [15]): 95%; Diet (Rattus norvegicus [17]): 89%; Diet (Rattus norvegicus [16]): 96%
13 | CCCCCCCOc1ccc(CNc2ccc(C(=O)O)cc2)cc1 | <84 | <72 | < 24 | <70 | <84 |  |  |  |  | Serum triglycerides, % of control (Rattus norvegicus [8]): 95%; Diet (Rattus norvegicus [9]): 100%
14 | COc1ccccc1CCCNc1ccc(C(=O)O)cc1 |  |  | 0 |  |  |  |  | 110 | 87 | Diet (Rattus norvegicus [15]): 102%; Diet (Rattus norvegicus [22]): 100%; Diet (Rattus norvegicus [17]): 72%; Diet (Rattus norvegicus [21]): 100%
15 | O=C(O)c1ccc(NCCCCCCCCCCCc2ccccc2)cc1 | <83 | <74 | < 24 | <69 | <76 | <68 | 83 |  |  | 
16 | CCOC(=O)c1ccc(NCCc2cccs2)cc1 | 86 |  | 49 |  |  |  |  |  | 94 | Diet (Rattus norvegicus [17]): 69%; Diet (Rattus norvegicus [9]): 86%; Diet (Rattus norvegicus [20]): 81%; Diet (Rattus norvegicus [21]): 90%
17 | CCOC(=O)c1ccc(NCc2ccc(-c3ccccc3)cc2)cc1 |  | 52 | 19 |  | 94 |  |  | 94 | 76 | Diet (Rattus norvegicus [15]): 102%; Diet (Rattus norvegicus [22]): 74%
18 | O=C(O)c1ccc(NCCCCCCCCCc2ccccc2)cc1 | 92 | <68 | < 28 | <58 | 96 | <50 | 96 |  |  | 
19 | CCOC(=O)c1ccc(NCCCCc2cccs2)cc1 |  |  | 56 |  |  |  |  | 90 | 96 | Diet (Rattus norvegicus [15]): 94%; Diet (Rattus norvegicus [17]): 99%; Diet (Rattus norvegicus [21]): 97%; Diet (Rattus norvegicus [16]): 89%
